Screening data deposited in PubChem BioAssay by Broad Institute.
Rows were chosen to be rich in hits. Some 1.3% of all compounds tested hit in one or more screens of this group.
RAD54 inh = inhibitors of human RAD54 branch migration; Q92698; RAD54 Holliday junction branch migration, FAM/BHQ fluorescence; inhibition, % at 10.4 µM; 360,000 tested, 0.14% active; AID 602329;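 active means mean normalized replicate activity at least 40 and at least half of replicates scoring 40 or more; inconclusive means only one of the two criteria met; inactive means mean below 40 and under half of replicates reaching 40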;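 further: 0% = median of neutral control wells and 100% = median of positive control wells; inhibitors cause a drop in the FAM fluorescence signal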
Xi reactivation = X-chromosome reactivation activator; XiGFP mouse fibroblasts, % GFP-positive cells imaging, 3 d; cells co-treated with 5-aza-dC sensitizer; scaled so ellipticine positive control = 100%; activation, % at 7.58 µM; 360,000 tested, 0.055% active; AID 743238;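 active means mean normalized replicate activation at least 10% and every replicate at or above 10%; inconclusive means only one of the two criteria met; inactive means mean below 10% and not all replicates reach 10%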;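 further: 0% = median of on-plate neutral control wells and 100% = ellipticine 6 µM median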
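Assay system: SV40-immortalized XiGFP fibroblast cells, line 68-5-11; buffer or medium: DMEM plus 5-aza-dC sensitizer; compound: one concentration, pinned; timing: compounds 3 days, fix/stain 15 min at room temperature; benchmarks: positive control ellipticine, 6 µM final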
CASP6 VEID inh = caspase-6 (human) enzyme inhibition. P55212. purified caspase-6, Z-VEID-R110 cleavage fluorescence. inhibition, % at 12.5 µM. 350,000 tested, 0.53% active. AID 686996;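 active means mean inhibition across replicates at least about 35%, with every replicate also reaching that limit, limit read from the data; inconclusive means only one of the two criteria met; inactive means neither criterion met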;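 further: 0% = median of neutral control wells and 100% = no fluorescence left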
MLL AF4-AF9 inh = inhibitors of human MLL-AF4/AF9 interaction. P42568. AlphaScreen, biotin-AF4 peptide binding to FLAG-AF9. inhibition, % at 10 µM. 350,000 tested, 0.47% active. AID 651704;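 active means every replicate reaching a set inhibition limit, whatever the replicate mean, cut at about 25% in these data; inconclusive means mean inhibition reaches that limit but some replicates miss it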;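 further: 0% = plate neutral control median and 100% = total signal loss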
RAD52 anneal inh = inhibitors of human RAD52 DNA annealing. P43351. recombinant RAD52 DNA annealing, FRET fluorescence. inhibition, % at 18.7 µM. 360,000 tested, 0.46% active;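 active means every replicate showing at least 50% inhibition; inconclusive means mean inhibition at least 50% but not in every replicate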
Target sequence (P43351 whole entry, looked up): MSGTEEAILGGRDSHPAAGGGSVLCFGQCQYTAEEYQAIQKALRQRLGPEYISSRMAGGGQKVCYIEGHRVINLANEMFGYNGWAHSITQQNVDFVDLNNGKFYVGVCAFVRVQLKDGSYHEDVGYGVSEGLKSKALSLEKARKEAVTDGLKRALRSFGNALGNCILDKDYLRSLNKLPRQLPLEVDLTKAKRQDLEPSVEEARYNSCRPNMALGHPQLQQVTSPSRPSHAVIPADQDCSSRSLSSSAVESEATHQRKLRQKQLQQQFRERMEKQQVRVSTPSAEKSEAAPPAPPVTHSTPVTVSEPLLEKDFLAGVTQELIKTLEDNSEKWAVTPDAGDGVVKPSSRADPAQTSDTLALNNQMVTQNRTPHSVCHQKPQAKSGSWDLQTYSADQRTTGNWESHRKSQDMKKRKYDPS
S100A4 MyoIIA = inhibitors of human S100A4 binding to myosin IIA peptide. 360,000 tested, 0.14% active. P26447. AID 652163. inhibition, % at 10.7 µM. S100A4/TAMRA-MyoIIA peptide fluorescence polarization;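 active means mean inhibition of at least 70% across replicates, with every replicate also reaching that level; inconclusive means mean inhibition reaches 70% but some replicates fall short; inactive means mean inhibition below 70%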
Target sequence (P26447 whole entry, looked up): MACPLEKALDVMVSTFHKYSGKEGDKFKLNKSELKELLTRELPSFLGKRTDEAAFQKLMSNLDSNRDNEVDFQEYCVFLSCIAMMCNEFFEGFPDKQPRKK
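Material: S100A4 monomer protein | Medium: HEPES pH 7.2 with CaCl2, KCl, NaCl, DTT, Triton | Reagent: Labelled myosin peptide probe, 5 nM | Doses: One dose per compound | Times: 5 min incubation before reading | Benchmarks: Neutral control DMSO, positive control TFP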
DNA binder FP = DNA binding artifact in RAD52 counter-screen; AC50, µM; 1,000 tested, 8% active; shares compounds with RAD52 anneal inh; Salmon sperm DNA/acridine orange FP displacement;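 active means fitted half-maximal concentration for signal loss at or below twice the highest dose tested, in every separate run, actives reach about 64 µM in these data; inconclusive means runs disagree, or flat partial signal loss, or poor fit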
* = called active by the depositor; i = inactive; u = inconclusive; x = no result shown.

SMILES | RAD54 inh | Xi reactivation | CASP6 VEID inh | MLL AF4-AF9 inh | RAD52 anneal inh | S100A4 MyoIIA | DNA binder FP
CCCc1cn(CC[C@H]2CC[C@H](NC(=O)C3CCCCC3)[C@H](CO)O2)nn1 | -3 | 1 | 4 | -1 | -4 | -3 | x
CCc1c(C2CC2)ncn1Cc1cccc(-c2ccccc2)c1 | x | 0 | -26 | 21 | 78* | -1 | i
OC[C@@H]1CN(CCc2ccccc2)C[C@H](n2cnc3c(NCc4ccc(F)cc4)ncnc32)O1 | -4 | 0 | 0 | 0 | 75* | 10 | i
Cc1cc(C(=O)OC(C)C(=O)NC2CCCCC2C)c2ccccc2n1 (stereo not given) | -4 | 0 | 5 | 1 | 51* | -6 | i
CCOC(=O)N1CCC(N2Cc3cccc(C(=O)Nc4cc(F)ccc4F)c3C2=O)CC1 | 6 | 0 | -3 | 0 | 2 | -14 | x
CCCNC(=O)Nc1ccc2c(c1)C(=O)N(C)C[C@@H](OC)[C@H](C)CN(Cc1ccncc1)[C@@H](C)CO2 | -2 | 2 | x | x | x | x | x
CN(C)CCCNC(=O)/C(=C\c1ccc(-c2cccc([N+](=O)[O-])c2)o1)NC(=O)c1ccccc1 | x | 0 | -13 | 12 | 49 | 2 | x
COc1ccc2sc3cccc(NCCN(C)C)c3c(=O)c2c1 | x | 0 | 11 | 19 | 58* | 2 | 39µM*
O=C(CCN1CCCCC1)N[C@H]1CC[C@H](CCNS(=O)(=O)c2ccc(Cl)cc2)O[C@H]1CO | 4 | 0 | 2 | 4 | 18 | 2 | x
O=C(CNC1CCCC1)Nc1ccc(N2CCCCCC2)cc1 | x | 0 | -5 | 44* | 78* | -13 | i
COc1ccc2c3c(n(C)c2c1)[C@@H](CO)N(C(=O)Nc1ccc(F)cc1)CC31CN(S(=O)(=O)c2cccs2)C1 | x | 1 | x | -1 | x | x | x
C1CCCCCC(NCCN2CCNCC2)CCCCC1 | x | 0 | -26 | x | 64* | -8 | i
CC(=O)c1c(NCCc2ccccc2)nc(=S)n(-c2ccccc2)c1C | x | 0 | -2 | 3 | 58* | 3 | i
COCCNC(=S)Nc1ccc2nc(N3CCN(C)CC3)cc(C)c2c1 | 22 | 0 | -34 | 8 | 52* | 6 | i
CSc1ccc2c(c1)C(N1CCN(C)CC1)Cc1ccc(F)cc1S2 (stereo not given) | 11 | 0 | -2 | x | 51* | 1 | i
N#Cc1cc2cc3c(cc2nc1NCCNC(=S)NCCCN1CCOCC1)OCO3 | x | 0 | -5 | -3 | 72* | 2 | i
Cc1noc(C)c1S(=O)(=O)Nc1ccc2c(c1)C(=O)N([C@H](C)CO)C[C@H](C)[C@@H](CN(C)C(=O)Nc1ccccc1)OCCCC[C@@H](C)O2 | -2 | 0 | 1 | 3 | -84 | -19 | x
CCN(CC)CCNC(=S)Nc1ccc2nc(N3CCCC3)cc(C)c2c1 | x | 0 | -53 | 9 | 76* | -2 | i
C[C@@H]1CN([C@@H](C)CO)C(=O)Cc2cc(NS(=O)(=O)c3cccs3)ccc2O[C@H]1CN(C)Cc1ccc(-c2ccccc2)cc1 | -4 | 0 | 1 | 3 | 33 | 48 | x
Nc1cc(N)cc(C(=O)c2ccccc2)c1 | 6 | 0 | 36* | 9 | 89* | -5 | i
COc1cc(C(=O)NC2CCN(C)CC2)ccc1Nc1ncc2c(n1)N(C1CCCC1)CCC(=O)N2C(C)C | 37 | x | x | x | x | x | x
CCN1CCN(c2cc(C)c3cc(NC(=S)N4CCOCC4)ccc3n2)CC1 | x | 0 | -33 | 4 | 78* | -8 | i
C[C@@H]1CN([C@H](C)CO)C(=O)c2c(c3ccccc3n2C)-c2ccccc2CO[C@@H]1CN(C)C(=O)c1cc(Cl)cc(Cl)c1 | x | 0 | 1 | 3 | 21 | 3 | x
Cc1nc2cc(Oc3nc(NCCN(C)C)nc4ccsc34)ccc2s1 | 23 | 0 | -73 | 11 | 78* | 1 | i
Cc1ccc(C)n1-c1nnc(N2CCC(C(=O)NCCCN3CCN(C)CC3)CC2)s1 | -5 | 0 | -183 | 16 | 70* | -5 | i
SMILES | RAD54 inh | Xi reactivation | CASP6 VEID inh | MLL AF4-AF9 inh | RAD52 anneal inh | S100A4 MyoIIA | DNA binder FP
CCc1ccc(OCCNc2cc(N3CCNC(C)C3)ccc2[N+](=O)[O-])cc1 (stereo not given) | 4 | -1 | -8 | 37* | 11 | -6 | i
O=S(=O)(c1ccccc1)N1[C@@H]2CNC[C@H]1C2c1ccc(/C=C/c2ccccc2)cc1 (stereo not given in full) | x | 0 | 2 | -2 | 49 | -15 | x
COc1ccccc1NC(=S)NC12CN3CN(CN(C3)C1)C2 | x | 0 | -62 | 12 | 79* | -3 | i
C[C@@H]1CCCCO[C@H](CN(C)S(=O)(=O)c2cn(C)cn2)[C@@H](C)CN([C@@H](C)CO)C(=O)c2cc(NC(=O)Nc3ccccc3)ccc2O1 | x | 0 | x | x | x | x | x
CCCNC(=O)N(C)C[C@H]1Oc2cc(C3=CCCC3)ccc2S(=O)(=O)N([C@H](C)CO)C[C@@H]1C | -23 | 0 | x | -2 | 1 | -3 | x
Cc1ccc2nc(N(CCCN(C)C)C(=O)c3ccc(S(=O)(=O)N4CCc5ccccc5C4)cc3)sc2c1 | -5 | 0 | 11 | 5 | 74* | -2 | i
CC(C)=N/N=C(/c1ccc([N+](=O)[O-])cc1)C12CN3CN(CN(C3)C1)C2 | x | 0 | -72 | 20 | 95* | 5 | i
CCc1c(-c2ccccc2)ncn1Cc1cccc(-c2ccccc2)c1 | x | 0 | -8 | -1 | -14 | 0 | x
Cc1noc(C)c1NC(=O)N(C)C[C@@H]1Oc2ccc(NC(=O)Nc3ccc(C(F)(F)F)cc3)cc2C(=O)N([C@H](C)CO)C[C@H]1C | -6 | 0 | 0 | 1 | 4 | 11 | x
CCCN(C)C[C@H]1OCCCC[C@@H](C)Oc2ccc(NC(=O)Nc3ccccc3)cc2C(=O)N([C@H](C)CO)C[C@@H]1C | 2 | 0 | 3 | 1 | 9 | 0 | x
Cc1cc(C)c2nc3nc(C)c(C)cc3c(N)c2c1 | x | 0 | -34 | 1 | 91* | 0 | 62µM*
COc1ccc(NC(=O)Nc2ccc3c(c2)C(=O)N([C@H](C)CO)C[C@H](C)[C@@H](CN(C)CC2CC2)OCCCC[C@H](C)O3)cc1 | 0 | 0 | 2 | 17 | -4 | -4 | x
O=C(NCC[C@H]1CC[C@@H](NS(=O)(=O)c2ccc(F)cc2)[C@H](CO)O1)Nc1ccc(Cl)cc1 | -5 | 0 | -2 | 6 | -17 | -49 | x
